Results taken from ChEMBL document CHEMBL1142131, “Effect of anaerobic growth on quinolone lethality with Escherichia coli” (2007).
Values after ≈ are worked out from the molar mass of the structure shown. Active and inactive are the calls of the source. No cut-off for these calls is given here.

How the values were obtained:
Escherichia coli [1] = experiment: Bactericidal activity against Escherichia coli DM4100 in the presence of chloramphenicol; format: functional, organism-based
Outline: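 Aerobically growing mid-log cells at 37°C received chloramphenicol to 20 µg/ml 10 min before the quinolone. Treatment ran 2 h. Cells were diluted in ice-cold LB and plated aerobically on drug-free LB agar overnight at 37°C. Survival is CFU relative to CFU at quinolone addition. Replicate experiments were run.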

Escherichia coli [2] = experiment: Bactericidal activity against Escherichia coli DM4100 in saline; format: functional, organism-based
Escherichia coli [3] = experiment: Bactericidal activity against Escherichia coli DM4100 in aerobic condition; format: functional, organism-based
Outline: (§1)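 Mid-log cells grown aerobically at 37°C in liquid medium, split into 2-ml portions and given quinolone for 2 h with shaking in air. Chloramphenicol 20 µg/ml was added 10 min before quinolone for the chloramphenicol arm. Cells were diluted in ice-cold LB and plated on drug-free LB agar overnight at 37°C aerobically. Read-out is CFU relative to CFU at time of quinolone addition.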

Escherichia coli [4] = experiment: Bactericidal activity against Escherichia coli DM4100 in anaerobic condition; format: functional, organism-based
Outline: (§2)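 Mid-log aerobic cultures at 37°C were split into 2-ml portions in sealed tubes flushed with anaerobic gas (85% N2, 10% H2, 5% CO2). After 20 min, anaerobic quinolone solution was added and incubation continued 2 h under gas flow. Cells were diluted in ice-cold LB, plated aerobically on drug-free LB agar overnight at 37°C. Survival is CFU relative to CFU at drug addition.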

Escherichia coli [5] = experiment: Bacteriostatic activity against Escherichia coli DM4100 in aerobic condition; format: functional
Outline: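 MIC from 10^4 to 10^5 cells/ml in liquid medium with serial twofold quinolone dilutions. Incubated at 37°C with shaking, 2-ml cultures, aerobic.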

Escherichia coli [6] = experiment: Bacteriostatic activity against Escherichia coli DM4100 in anaerobic condition; format: functional
Outline: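 MIC from 10^4 to 10^5 cells/ml in liquid medium with serial twofold quinolone dilutions. Incubated at 37°C in sealed tubes after 20 min flushing with anaerobic gas (85% N2, 10% H2, 5% CO2).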

Escherichia coli [7] = experiment: Chromosome fragmentation in Escherichia coli DM4100 assessed as reduced lysate viscosity at 50 ug/ml after 2 hrs in aerobic condition; format: functional, organism-based
Outline: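 Exponential aerobic cells were treated 2 h with drug, then gently lysed with lysozyme and nonionic detergents at 20°C for 2–3 min. Lysate twofold dilutions received pancreatic RNase 20 µg/ml, were heated at 80°C for 2 min, chilled on ice and brought to 20°C. Viscosity was measured by capillary viscometry.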

Escherichia coli [8] = experiment: Bactericidal activity in Escherichia coli KD1373 containing parC resistance mutation in anaerobic condition; format: functional, organism-based; outline: as §2
Escherichia coli [9] = experiment: Bactericidal activity in Escherichia coli KD2329 with gyrA-par C resistant mutation; format: functional, organism-based; outline: as §1
Escherichia coli [10] = experiment: Bactericidal activity in Escherichia coli KD1373 containing parC resistance mutation in aerobic condition; format: functional, organism-based; outline: as §1
Escherichia coli [11] = experiment: Bactericidal activity in Escherichia coli KD1373 containing parC resistance mutation in presence of chloramphenicol; format: functional, organism-based; outline: as §1
Escherichia coli [12] = experiment: Bactericidal activity in Escherichia coli KD1373 containing parC mutation in anerobic condition; format: functional, organism-based; outline: as §2
Escherichia coli [13] = experiment: Bactericidal activity in Escherichia coli KD2329 containing gyrA-parC mutation; format: functional, organism-based; outline: as §1
Escherichia coli [14] = experiment: Bactericidal activity in Escherichia coli KD2750 containing gyrA resistant mutation in anerobic condition; format: functional, organism-based; outline: as §2

Row | SMILES | Activity (Escherichia coli [1]) | Activity (Escherichia coli [2]) | Activity (Escherichia coli [3]) | Activity (Escherichia coli [4]) | MIC (Escherichia coli [5]) [µg/mL] | MIC (Escherichia coli [6]) [µg/mL] | Activity (Escherichia coli [7]) | Activity (Escherichia coli [8]) | Activity (Escherichia coli [9]) | Activity (Escherichia coli [10]) | Activity (Escherichia coli [11]) | Activity (Escherichia coli [12]) | Activity (Escherichia coli [13]) | Activity (Escherichia coli [14])
1 | O=C(O)c1cn(C2CC2)c2cc(N3CCNCC3)c(F)cc2c1=O | Active | Active | Active | Active |  |  |  |  |  |  |  |  |  | 
2 | CCn1cc(C(=O)O)c(=O)c2ccc(C)nc21 [NALIDIXIC ACID] | inactive | inactive | Active | inactive | 5 (≈ 21.5 µM) | 5 (≈ 21.5 µM) | Active |  |  |  |  |  |  | 
3 | CCN1CCN(c2c(F)cc3c(=O)c(C(=O)O)cn(C4CC4)c3c2OC)CC1 | Active |  | Active | Active | 0.08 (≈ 0.205 µM) | 0.08 (≈ 0.205 µM) |  | Active | inactive | Active | Active |  |  | 
4 | CCn1cc(C(=O)O)c(=O)c2cc(F)c(N3CCNCC3)cc21 [NORFLOXACIN] | inactive | Active | Active | Active | 0.075 (≈ 0.235 µM) | 0.075 (≈ 0.235 µM) |  |  |  |  |  | Active | inactive | Active
